Series [1] addresses T1, Cannabinoid receptor 2 (Homo sapiens, UniProt P34972). As to the kind of experiment: Agonist activity at human CB2 receptor expressed in CHO cells by [35S]-GTPgammaS binding assay. Format: functional, cell-based. A general note: GTPγS is a poorly hydrolysed GTP analogue; its binding reports G protein activation.
The target in series [2] is T1, Cannabinoid receptor 2. As to the kind of experiment: Agonist activity at human CB2 receptor expressed in CHO cells by [35S]-GTPgammaS binding assay relative to control. The format is functional, cell-based.
Series [3] deals with T2, Cannabinoid receptor 1 (Homo sapiens, UniProt P21554). As to the kind of experiment: Agonist activity at human CB1 receptor expressed in Sf9 cells by [35S]-GTPgammaS binding assay. The format is functional.
Series [4] concerns the target T2, Cannabinoid receptor 1. As to the kind of experiment: Agonist activity at human CB1 receptor expressed in Sf9 cells by [35S]-GTPgammaS binding assay relative to control. Format: functional.
Series [5] is described as follows: Drug metabolism in human liver microsomes at 2 uM after 0.5 hr by LC/MS/MS analysis. The format is ADME. Conditions: read-out: Drug metabolism. Background: Liver microsomes are a subcellular fraction often used to study metabolism.
A short description of series [6]: Drug metabolism in rat liver microsomes at 2 uM after 0.5 hr by LC/MS/MS analysis. Conditions: read-out: Drug metabolism. Format: ADME.
Series [7] in a line: Drug metabolism in dog liver microsomes at 2 uM after 0.5 hr by LC/MS/MS analysis. Format: ADME, Canis lupus familiaris. The conditions noted are these: read-out: Drug metabolism.
For series [8], the species on record is Rattus norvegicus. Kind of series: Inhibition of GABA gated chloride channel in rat cortex at 10 uM by radioligand binding assay. Summed up: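 Radioligand binding to GABA-gated chloride channels from rat, run by an outside contract lab.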

This is an account of results in ChEMBL document CHEMBL3352465, “The SAR development of substituted purine derivatives as selective CB2 agonists for the treatment of chronic pain” (Bioorg Med Chem Lett, 2014).

The structures appear in SMILES notation.

T1 sequence (P34972 whole entry): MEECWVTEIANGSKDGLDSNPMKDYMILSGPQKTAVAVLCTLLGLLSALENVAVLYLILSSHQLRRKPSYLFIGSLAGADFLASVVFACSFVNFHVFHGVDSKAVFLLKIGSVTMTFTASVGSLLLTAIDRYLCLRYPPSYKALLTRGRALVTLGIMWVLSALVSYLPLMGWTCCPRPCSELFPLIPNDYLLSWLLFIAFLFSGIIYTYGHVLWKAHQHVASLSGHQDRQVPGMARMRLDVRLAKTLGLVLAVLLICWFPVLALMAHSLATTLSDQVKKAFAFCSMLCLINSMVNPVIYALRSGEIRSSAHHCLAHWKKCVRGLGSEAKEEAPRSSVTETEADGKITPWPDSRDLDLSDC
T2 sequence (P21554 whole entry): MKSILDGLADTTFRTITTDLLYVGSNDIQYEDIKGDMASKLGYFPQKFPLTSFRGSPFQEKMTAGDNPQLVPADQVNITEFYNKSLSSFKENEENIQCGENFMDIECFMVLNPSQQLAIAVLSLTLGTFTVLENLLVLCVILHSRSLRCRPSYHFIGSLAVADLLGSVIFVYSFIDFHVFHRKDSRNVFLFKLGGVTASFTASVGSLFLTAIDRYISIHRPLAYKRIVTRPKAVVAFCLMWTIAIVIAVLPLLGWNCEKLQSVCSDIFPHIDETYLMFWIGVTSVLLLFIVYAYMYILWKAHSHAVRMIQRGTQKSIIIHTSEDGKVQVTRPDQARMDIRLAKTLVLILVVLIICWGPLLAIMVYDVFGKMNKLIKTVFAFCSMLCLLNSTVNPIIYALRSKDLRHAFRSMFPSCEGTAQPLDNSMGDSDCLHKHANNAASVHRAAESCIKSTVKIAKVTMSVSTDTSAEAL

A word on the EC50: it is the concentration needed to bring the measured effect to its halfway point. The low end stands for a more potent agent, the high end for a less potent agent. `CCN1CCN(c2nc(C)nc3c2nc(-c2ccccc2Cl)n3CCCOC)CC1`: the EC50 in series [1] is 4.3 nM; in series [3], 1380 nM. The Efficacy in series [2] turned out to be 96.5%; in series [4], 25.7%. Moreover, the metabolised at 0.5 h, 2 µM in series [5] was found to be 36%; in series [6], 71%; in series [7], 99%.

By inhibition is commonly meant the percentage by which the read-out fell short of the control. Regarding `CCN1CCN(c2nc(C)nc3c2nc(-c2ccccc2Cl)n3C(COC)COC)CC1`, the EC50 was 5 nM in series [1] and more than 100000 nM in series [3]. In addition, in series [2], the Efficacy came out at 69.3%. In addition, the metabolised at 0.5 h, 2 µM in series [5] came out at 35%; in series [6], 58%; in series [7] it was 66%. In addition, the inhibition in series [8] is less than 10%.

For the molecule `Cc1nc(N2CCN(C)CC2)c2nc(-c3ccccc3Cl)n(C(C)(C)CO)c2n1`, the EC50 was determined as 12.5 nM in series [1] and 5000 nM in series [3]. Moreover, the Efficacy in series [2] was determined as 72.6%; in series [4] it was 43.2%. In addition, the results for the metabolised at 0.5 h, 2 µM in series [5], in series [6] and in series [7] were 43%, 93% and 90%, respectively. Further, the inhibition in series [8] came to 20%.

For `COC(=O)NCCn1c(-c2ccccc2Cl)nc2c(N3CCN(C)CC3)nc(C)nc21`, the metabolised at 0.5 h, 2 µM came to 14% in series [5], 25% in series [6] and 62% in series [7].
